Source: PubChem
PAFAH2 inh: inhibitors of human PAFAH2 | 340,000 compounds, 0.99% hits | AID 492956 | inhibition, % at 3.39 µM | recombinant PAFAH2, FP-rhodamine activity probe, fluorescence polarization | Q99487;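 active = inhibition above the mean over all tested compounds plus 3 SD, cut at about 30% in these data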;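 also: inhibitors block probe labeling of enzyme so polarization drops; 0% = enzyme with DMSO and 100% = wells lacking PAFAH2 protein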
HTRA1 inh: blocks human HTRA1 serine peptidase. Q92743. recombinant HTRA1, FP-rhodamine activity-based probe, fluorescence polarization. inhibition, % at 5.96 µM. 340,000 compounds, 0.5% hits. AID 504803; in the data active = inhibition above about 36%;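 also: 0% = enzyme with DMSO and 100% = wells lacking enzyme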
ABHD4 inh: ABHD4 (mouse) inhibition, primary FP screen | purified mABHD4, FP-Rh probe fluorescence polarization | Q8VD66 | AID 720543 | 370,000 compounds, 0.54% hits | inhibition, % at 8.92 µM;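 active = inhibition exceeding the mean over every tested compound plus 3 SD, cut at about 30% in these data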;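 also: 0% = plate median of compound wells and 100% = S159A mutant with DMSO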
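Material: mouse ABHD4 enzyme, wild type; Benchmarks: S159A mutant high control, sample median low control; Buffer or medium: HEPES pH 7.0, NaCl, Pluronic buffer; Signal: fluorescence polarization; Read-out: percent inhibition of probe binding, normalized to plate controls; Timing: pre-incubation 45 min, probe exposure 60 min, at 25 °C; Dosing: 8.92 µM, single dose.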
PAFAH1B2 inh: inhibitors of human PAFAH1B2. recombinant PAFAH1B2, FP-rhodamine activity probe, fluorescence polarization. inhibition, % at 3.39 µM. 340,000 compounds, 1.2% hits. AID 492953;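 active = inhibition above the mean of all tested compounds plus 3 SD, cut at about 24% in these data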;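 also: 0% = enzyme with DMSO and 100% = wells lacking PAFAH1B2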
PAFAH1B3 FP inh: PAFAH1B3 (human) inhibition | inhibition, % at 3.39 µM | Q15102 | 340,000 compounds, 0.28% hits | recombinant PAFAH1B3, FP-rhodamine probe, fluorescence polarization;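 active = inhibition above the screen-wide average of all tested compounds plus 3 SD, cut at about 25% in these data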;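 also: 0% = enzyme with DMSO only and 100% = wells lacking PAFAH1B3 protein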
Target sequence (Q15102 whole entry, looked up): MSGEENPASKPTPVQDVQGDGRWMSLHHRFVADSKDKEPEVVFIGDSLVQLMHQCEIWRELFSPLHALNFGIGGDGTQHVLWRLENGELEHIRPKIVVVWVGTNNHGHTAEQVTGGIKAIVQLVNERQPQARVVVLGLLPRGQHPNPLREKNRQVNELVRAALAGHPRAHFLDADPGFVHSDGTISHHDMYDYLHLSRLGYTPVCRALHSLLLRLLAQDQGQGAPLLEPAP
pPAFAH FP inh: inhibitors of human plasma PAF acetylhydrolase (pPAFAH); 330,000 compounds, 1.5% hits; recombinant pPAFAH, FP-rhodamine probe fluorescence polarization; Q13093; AID 463082; inhibition, % at 3.39 µM;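 active = inhibition above the mean inhibition across the screen plus 3 SD, cut at about 25% in these data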;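 also: inhibitors block binding of the rhodamine activity-based probe so polarization drops; 0% = enzyme with DMSO and 100% = wells lacking pPAFAH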
Target sequence (Q13093 whole entry, looked up): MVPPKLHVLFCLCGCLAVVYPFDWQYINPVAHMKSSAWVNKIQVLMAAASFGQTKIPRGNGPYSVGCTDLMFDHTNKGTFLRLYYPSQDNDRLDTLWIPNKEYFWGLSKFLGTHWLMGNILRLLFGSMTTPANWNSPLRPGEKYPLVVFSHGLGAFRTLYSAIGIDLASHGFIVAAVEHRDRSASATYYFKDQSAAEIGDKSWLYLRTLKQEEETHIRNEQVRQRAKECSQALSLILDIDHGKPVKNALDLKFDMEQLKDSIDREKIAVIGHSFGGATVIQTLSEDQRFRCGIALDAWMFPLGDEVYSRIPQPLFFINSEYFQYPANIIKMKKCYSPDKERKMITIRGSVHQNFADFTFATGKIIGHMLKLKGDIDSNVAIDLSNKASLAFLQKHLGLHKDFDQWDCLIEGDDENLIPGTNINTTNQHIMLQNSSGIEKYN
Starred values were filed as active, the others as inactive; . = no result given. Compounds with a hit are over-represented: about 2.8% of the library has one in this group of screens.

SMILES	PAFAH2 inh	HTRA1 inh	ABHD4 inh	PAFAH1B2 inh	PAFAH1B3 FP inh	pPAFAH FP inh
Cc1[nH]c2ccccc2c1CC(=O)Nc1ccc(N(C)c2cccnc2)c(-c2cccc(Cl)c2)c1	.	.	30.1*	.	.	.
CCOc1ccc(NS(=O)(=O)c2ccc3c(c2)N(C(C)=O)CC3)cc1	-9.5	-6.6	0.3	0.0	-0.7	6.1
CCCc1c(-c2ccc(O)cc2)nn(-c2ccc(O)cc2)c1-c1ccc(O)cc1	0.8	3.8	.	4.7	11.4	33.2*
COc1cc(/C=N/NC(=O)c2cc(C34CC5CC(CC(C5)C3)C4)[nH]n2)ccc1O	16.2	-29.0	12.9	30.4*	12.7	10.1
Cc1occc1-c1nnc(SCC(=O)NCc2ccc(Cl)cc2)n1-c1ccccc1	.	.	6.7	.	.	.
Cc1ccccc1NC(=O)Nc1ccc2c(c1)C(=O)N(C)[C@H]1CC[C@H](CC(=O)NCC3CC3)O[C@@H]1CO2	.	.	16.9	.	.	.
C=CCNC(=O)CN(C(=O)c1ccncn1)c1cccc(Br)c1	.	.	2.9	.	.	.
CN1CCC(N[C@@H](Cc2ccccc2)C(=O)NCC(c2ccccc2)c2ccccc2)(C(=O)NC2CCCCC2)CC1	.	.	8.4	.	.	.
O=C(COC(=O)C1(c2ccccc2F)CCCC1)N1CCN(C(=O)c2ccco2)CC1	3.6	-5.8	0.9	1.1	9.1	5.0
Oc1ccc(CNc2ccccc2)c2cccnc12	12.4	16.0	.	4.3	26.0*	3.6
O=C(O)CCC(=O)N1CCN(c2nc(-c3ccccc3)c3cc(Br)ccc3n2)CC1	-5.3	-4.3	-1.7	1.5	0.4	13.7
COc1ccccc1C(CNC(=O)c1cccc(S(=O)(=O)Nc2ccc(C)cc2)c1)N1CCCC1 (stereo not drawn)	2.4	-6.2	1.4	1.7	3.6	30.7*
Cc1ccc(NS(=O)(=O)c2ccccc2)c2c1CC(C)(C)O2	0.7	-4.4	-4.0	2.1	-3.1	29.3*
CC1CCCCC1NC(=O)COC(=O)c1ccc2ccccc2n1 (stereo not drawn)	13.1	1.1	-7.0	2.2	4.3	27.0*
O=C(CCNS(=O)(=O)c1ccccc1)OCC(=O)c1ccc(F)cc1	8.0	1.3	0.2	6.8	-3.4	34.5*
Cc1ccc(SCC(=O)NCCC2=CCCCC2)cc1	-2.4	-6.1	1.9	50.3*	1.0	5.2
CC(C)CNC(=O)OCc1cn(Cc2cccc(C(F)(F)F)c2)nn1	.	.	0.8	.	.	.
O=C(CCCN1C(=O)/C(=C\c2cccs2)SC1=S)Nc1cccc(C(=O)O)c1	9.1	7.4	-3.4	-1.9	3.1	8.0
CNCC(O)c1ccc(OC(=O)C(C)(C)C)c(OC(=O)C(C)(C)C)c1 (stereo not drawn)	-0.4	3.3	4.8	27.0*	1.2	2.9
CCN(CC)C(=O)[C@H]1C[C@H](CC(=O)NC/C=C(\C)CCC=C(C)C)C(=O)N2CCc3c([nH]c4ccc(Cl)cc34)[C@]12C	1.9	-0.1	-2.5	0.8	6.2	7.8
Cc1ccc(S(=O)(=O)N2[C@@H](c3ccccc3)C(C(=O)O)=CC[C@H]2c2cccc(C)c2)cc1	6.3	-6.7	6.8	37.8*	17.6	2.4
O=C(NCC1CCCO1)c1cccc2c1C(=O)c1ccc(N3CCC(Cc4ccccc4)CC3)cc1S2(=O)=O (stereo not drawn)	-14.3	-37.2	.	-8.7	-1.4	32.5*
O=C(Nc1ccccc1Cl)ON=C1c2ccccc2-c2ccccc21	-1.0	-38.2	.	2.9	25.7*	-4.9
Cc1cccc(Nc2nc(-c3c(C)nc4ccccn34)cs2)c1	0.7	6.2	28.2	1.7	14.1	30.4*
CCOc1cc(CNc2cccc3ccccc23)cc(Br)c1OCC(=O)NC(C)(C)C	4.0	-11.5	.	3.4	8.5	9.1
SMILES	PAFAH2 inh	HTRA1 inh	ABHD4 inh	PAFAH1B2 inh	PAFAH1B3 FP inh	pPAFAH FP inh
Cn1c2ccccc2c2cc(/C=N/NC(=O)c3ccc(N)cc3)ccc21	-4.6	0.3	17.5	11.7	12.4	31.4*
CC1CC(C)CN(C(=O)Cc2c(C(=O)O)[nH]c3ccc(Cl)cc23)C1 (stereo not drawn)	4.1	3.7	5.2	81.0*	1.1	-1.0
CC(=O)c1ccc(N=Nc2ccc(C)cc2)cc1	-3.2	12.0	2.4	0.0	1.9	.
NC(=O)c1c(N)[nH]c(C(=O)c2ccccc2)c1-c1ccccn1	.	.	4.1	.	.	.
O=c1[nH]c(SCc2ccc(Cl)cc2)nc2c1CCC2	7.7	-3.6	-1.2	52.4*	8.6	25.7*
Cn1c(Cc2cccs2)nnc1SCC(=O)Nc1ccc(OCc2ccccc2)cc1	.	.	-0.1	.	.	.
Cc1cccc(NC(=O)CCNS(=O)(=O)c2ccc(Cl)cc2)c1	7.2	2.5	-3.0	12.9	12.2	-0.3
COc1ccc(Cn2nnnc2CN(Cc2cc3cc(C)ccc3[nH]c2=O)C2CCCC2)cc1	3.7	-6.3	7.1	25.8*	3.4	1.8
COCCNC(=O)c1ccc2ccccc2n1	-3.7	0.9	0.1	7.5	9.4	2.7
O=C1C(O)=C(O)C(=O)c2ccccc21	14.6	9.2	23.9	3.2	29.9*	9.7
COc1ccc(C(=O)OCCCN(C)C2CN(Cc3cn(Cc4ccc([N+](=O)[O-])cc4)nn3)S(=O)(=O)C2)cc1OC (stereo not drawn)	.	.	-12.2	.	.	.
Cc1ccc(NC(=O)COC(=O)CC2CCCC2)cc1F	79.2*	-9.5	-5.9	-2.5	0.4	29.5*
CC(C)(C)N1C(=O)Cc2c1nc(N)c1c(N)nc(N3CCCCC3CO)c(C#N)c21 (stereo not drawn)	5.0	55.5*	.	3.5	-2.9	18.9
COc1ccc2c(-c3ccccc3)cc(SCC(N)=O)nc2c1	-4.8	-24.9	-12.7	-2.6	-6.3	33.3*
O=C(Nc1ccc(S(=O)(=O)Nc2nccs2)cc1)c1cc(-c2ccccn2)nc2ccccc12	6.4	-9.6	-11.8	-1.5	8.2	10.3
CCOC(=O)[C@]12CCCC3=C1N(CCC3)C(=O)[C@@H](CC(=O)NCc1cccc3ccccc13)C2	.	.	-1.5	.	.	.
CC(C)(C)c1ccc(C2=CC(c3ccccc3F)n3ncnc3N2)cc1 (stereo not drawn)	0.8	-16.9	-1.7	48.1*	16.5	24.4
COc1ccc(S(=O)(=O)Nc2cccc(F)c2)cc1C	5.9	-4.6	-3.5	-2.9	0.0	26.5*
CCOC(=O)[C@@]12CN(C(=O)OC(C)(C)C)CC=C1N(Cc1ccc(OC)cc1)C(=O)[C@H]2CC(=O)NCc1cccc2ccccc12	.	.	0.0	.	.	.
COC(=O)C1CCCN(C(=O)C(Cc2ccc3c(c2)OCO3)NC(C)=O)C1 (stereo not drawn)	.	.	-1.9	.	.	.
O=C(N/N=C/c1ccc(-c2ccccc2C(=O)O)o1)c1cccs1	4.1	2.1	15.6	3.3	-0.4	28.4*
O=C(O)C1=CC[C@@H](c2ccc(Cl)cc2)N(S(=O)(=O)c2ccc(Cl)cc2)[C@H]1c1ccc(Br)cc1	-7.3	-24.0	-8.8	88.1*	3.1	21.2
N#CC(=C(c1ccccc1)c1ccccc1)c1ccccc1	-0.5	1.2	4.4	24.1*	4.8	.
